The term MIC denotes the smallest concentration in the dilution series that meets the test's criterion for growth inhibition. The low end stands for a more susceptible organism, the high end for a less susceptible organism. As a reminder, the inhibition is the percentage by which the read-out fell short of the control. Higher therefore signals a strong effect. By pIC50 is commonly meant the negative decadic logarithm of the IC50, by convention in mol/L. A lower pIC50 goes with a high IC50.

Structures are written as SMILES. pIC50: −log10 of the molar value. Values after ≈ are worked out from the molar mass of the structure shown.

We go through six molecules from ChEMBL document CHEMBL2086304, “Synthesis and in vitro antimycobacterial and isocitrate lyase inhibition properties of novel 2-methoxy-2'-hydroxybenzanilides, their thioxo analogues and benzoxazoles” (Eur J Med Chem, 2012).

Assay [1] has as its system Mycobacterium tuberculosis. The assay is described as follows: Antimycobacterial activity against Mycobacterium tuberculosis 331/88 after 14 days by micromethod. It is filed as functional. The conditions noted are these: 331/88, 336 h. A digest of the protocol:
(§1)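 Inocula: M. tuberculosis My 331/88 at 10^-3 dilution, M. avium My 330/88 at 10^-5, M. kansasii My 235/80 and clinical isolate 6509/96 at 10^-4. Compounds added in DMSO at 1000 down to 0.5 (twofold series). Read at 14 and 21 days, plus 7 days for M. kansasii. MIC taken as lowest concentration inhibiting growth.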

Assay [2] has as its system Mycobacterium tuberculosis. The assay is described as follows: Antimycobacterial activity against Mycobacterium tuberculosis 331/88 after 21 days by micromethod. It is filed as functional. The settings on record: 331/88, 504 h. A digest of the protocol:
as §1

Assay [3] relates to Mycobacterium avium. As to the kind of experiment: Antimycobacterial activity against isoniazid resistance Mycobacterium avium 330/88 after 14 days by micromethod. It is filed as functional. The settings on record: 330/88, 336 h. A digest of the protocol:
as §1

Assay [4] deals with Mycobacterium avium. The assay is described as follows: Antimycobacterial activity against isoniazid resistance Mycobacterium avium 330/88 after 21 days by micromethod. Type of assay: functional. The settings on record: 330/88, 504 h. A digest of the protocol:
as §1

Assay [5] concerns Mycobacterium kansasii. The assay is described as follows: Antimycobacterial activity against Mycobacterium kansasii 6509/96 clinical isolate after 7 days by micromethod. Type of assay: functional. The settings on record: 6509/96, 168 h. A digest of the protocol:
as §1

Assay [6] has as its system Mycobacterium kansasii. As to the kind of experiment: Antimycobacterial activity against isoniazid resistance Mycobacterium kansasii 225/80 after 7 days by micromethod. Type of assay: functional. The settings on record: 225/80, 168 h.
Assay [7] relates to Mycobacterium kansasii. The assay is described as follows: Antimycobacterial activity against isoniazid resistance Mycobacterium kansasii 225/80 after 14 days by micromethod. It is filed as functional. The settings on record: 225/80, 336 h.
Assay [8] has as its system Mycobacterium kansasii. The assay is described as follows: Antimycobacterial activity against isoniazid resistance Mycobacterium kansasii 225/80 after 21 days by micromethod. Type of assay: functional. The conditions noted are these: 225/80, 504 h.
Assay [9] concerns Mycobacterium kansasii. The assay is described as follows: Antimycobacterial activity against Mycobacterium kansasii 6509/96 clinical isolate after 14 days by micromethod. Type of assay: functional. The conditions noted are these: 6509/96, 336 h. A digest of the protocol:
as §1

The subject of assay [10] is Mycobacterium kansasii. The assay is described as follows: Antimycobacterial activity against Mycobacterium kansasii 6509/96 clinical isolate after 21 days by micromethod. It is filed as functional. The conditions noted are these: 6509/96, 504 h. A digest of the protocol:
as §1

Assay [11] has as its target T1, Isocitrate lyase (Mycobacterium tuberculosis) (UniProt P9WKK7).
T1 sequence (whole entry): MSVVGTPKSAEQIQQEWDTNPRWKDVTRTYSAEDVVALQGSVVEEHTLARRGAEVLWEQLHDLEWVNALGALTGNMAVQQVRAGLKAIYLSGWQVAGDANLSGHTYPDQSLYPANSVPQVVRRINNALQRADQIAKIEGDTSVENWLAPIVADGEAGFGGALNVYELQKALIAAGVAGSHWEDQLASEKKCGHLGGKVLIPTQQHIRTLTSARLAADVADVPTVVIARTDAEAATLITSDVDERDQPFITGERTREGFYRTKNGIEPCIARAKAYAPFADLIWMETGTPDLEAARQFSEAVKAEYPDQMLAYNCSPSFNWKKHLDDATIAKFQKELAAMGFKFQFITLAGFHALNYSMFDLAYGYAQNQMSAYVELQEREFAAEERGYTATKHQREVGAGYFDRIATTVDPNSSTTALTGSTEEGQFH
As to the kind of experiment: Inhibition of Mycobacterium tuberculosis H37Rv isocitrate lyase expressed in Escherichia coli HB101 at 10 umol/L. A digest of the protocol:
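Isocitrate lyase assayed per Dixon–Kornberg in 96-well format. Buffer: 50 mmol/L KH2PO4, 4 mmol/L MgCl2, 4 mmol/L phenylhydrazine, 12 mmol/L cysteine, pH 7.0. Glyoxylate phenylhydrazone read at 324 nm. Compounds added in DMSO, with DMSO-alone inhibition subtracted.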

For assay [12], the system named is HepG2. As to the kind of experiment: Cytotoxicity against human HepG2 cells after 24 hrs by CellTiter-96 cell viability assay. Type of assay: functional, cell-based. The settings on record: HepG2, 24 h. A digest of the protocol:
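Hep G2 human hepatic cells (passage 12), 10,000 per well, grown 24 h at 37 °C, 5% CO2 in MEM with 1% glutamine, 10% FBS and 1% nonessential amino acids. Compounds in DMSO at eight increasing concentrations, quadruplicate, 24 h at 37 °C. Kit reagent added, 1.5 h at 37 °C, absorbance 490 nm. IC50 is the concentration reducing viability to 50% of control.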

A short description of assay [13]: Selectivity index, ratio of IC50 for human HepG2 cells to MIC for Mycobacterium tuberculosis 331/88 after 14 days. It is filed as functional. A digest of the protocol: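 Cytotoxicity in Hep G2 cells (passage 12), 10,000 cells/well, in MEM with 10% FBS, 1% glutamine and 1% nonessential amino acids. Cells preincubated 24 h, 37 °C, 5% CO2. Compounds in DMSO at eight concentrations in quadruplicate, 24 h. MTS-type reagent added for 1.5 h, A490 read, IC50 taken at 50% viability. SI = this IC50 over the 14-day M. tuberculosis MIC.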

`COc1ccc(Cl)cc1C(=S)Nc1cc(Br)ccc1O`: the MIC in assay [1] came to 16 µM (≈ 5.96 µg/mL); in assay [2], 32 µM (≈ 11.9 µg/mL); in assay [3], 32 µM (≈ 11.9 µg/mL); in [4], 32 µM (≈ 11.9 µg/mL); in [5] it was 16 µM (≈ 5.96 µg/mL); in [6] it was 8 µM (≈ 2.98 µg/mL). Besides, the MIC in assay [7] was found to be 16 µM (≈ 5.96 µg/mL); in assay [8], 16 µM (≈ 5.96 µg/mL); in assay [9], 16 µM (≈ 5.96 µg/mL); in [10], 32 µM (≈ 11.9 µg/mL). This molecule returned an inhibition in [11] of 8%. In [12], this molecule gave a pIC50 of 5.06. In addition, the “Selectivity Index” value in assay [13] came out at 0.55.

Regarding `COc1ccc(Cl)cc1C(=S)Nc1cc(Cl)c(Cl)cc1O`, the MIC in assay [1] worked out at 16 µM (≈ 5.8 µg/mL); in assay [2], 32 µM (≈ 11.6 µg/mL); in assay [3], 62.5 µM (≈ 22.7 µg/mL); in assay [4], 62.5 µM (≈ 22.7 µg/mL); in assay [5] it was 16 µM (≈ 5.8 µg/mL); in assay [6], 32 µM (≈ 11.6 µg/mL). In addition, the MIC in assay [7] worked out at 62.5 µM (≈ 22.7 µg/mL); in [8], 62.5 µM (≈ 22.7 µg/mL); in assay [9] it was 32 µM (≈ 11.6 µg/mL); in assay [10], 62.5 µM (≈ 22.7 µg/mL). In assay [11], the inhibition was found to be 9%. This molecule showed a pIC50 in assay [12] of 5.43. For the same molecule, the “Selectivity Index” value in assay [13] came to 0.23.

In the case of `COc1cc(Cl)ccc1C(=S)Nc1ccc(Br)cc1O`, the MIC in [1] stood at 16 µM (≈ 5.96 µg/mL); in assay [2] it was 32 µM (≈ 11.9 µg/mL); in assay [3] it was 32 µM (≈ 11.9 µg/mL); in assay [4] it was 32 µM (≈ 11.9 µg/mL); in assay [5], 16 µM (≈ 5.96 µg/mL); in [6], 16 µM (≈ 5.96 µg/mL). The MIC came to 32 µM (≈ 11.9 µg/mL) in assay [7], 62.5 µM (≈ 23.3 µg/mL) in [8], 32 µM (≈ 11.9 µg/mL) in [9] and 32 µM (≈ 11.9 µg/mL) in [10]. The inhibition in [11] is 10%. The pIC50 in [12] is 5.41. In addition, the “Selectivity Index” value in assay [13] is recorded as 0.24.

With `COc1cc(Cl)ccc1C(=O)Nc1ccc(Cl)cc1O`, the MIC in [1] amounted to 8 µM (≈ 2.5 µg/mL); in [2], 8 µM (≈ 2.5 µg/mL); in [3], 62.5 µM (≈ 19.5 µg/mL); in assay [4] it was 125 µM (≈ 39 µg/mL); in assay [5], 16 µM (≈ 4.99 µg/mL); in assay [6], 62.5 µM (≈ 19.5 µg/mL). The MIC in [7] was 62.5 µM (≈ 19.5 µg/mL); in [8], 125 µM (≈ 39 µg/mL); in [9], 62.5 µM (≈ 19.5 µg/mL); in [10], 62.5 µM (≈ 19.5 µg/mL). In addition, in assay [11], the inhibition is 4%. The molecule further had a pIC50 in assay [12] of 5.13. The “Selectivity Index” value in [13] was determined as 0.92.

Turning to `COc1ccc(Cl)cc1C(=O)Nc1cc(C(F)(F)F)ccc1O`, the MIC in assay [1] worked out at 250 µM (≈ 86.4 µg/mL); in assay [2], 250 µM (≈ 86.4 µg/mL); in assay [3], 62.5 µM (≈ 21.6 µg/mL); in assay [4] it was 125 µM (≈ 43.2 µg/mL); in assay [5] it was 62.5 µM (≈ 21.6 µg/mL); in [6] it was 32 µM (≈ 11.1 µg/mL). The MIC in assay [7] was determined as 62.5 µM (≈ 21.6 µg/mL); in assay [8], 62.5 µM (≈ 21.6 µg/mL); in assay [9] it was 125 µM (≈ 43.2 µg/mL); in assay [10] it was 125 µM (≈ 43.2 µg/mL). The inhibition in [11] came out at 0%. The same molecule had a pIC50 in assay [12] of 4.81. For the same molecule, in assay [13], the “Selectivity Index” value turned out to be 0.06.

For `COc1ccc(Cl)cc1C(=S)Nc1cc(C(F)(F)F)ccc1O`, the MIC stood at 32 µM (≈ 11.6 µg/mL) in assay [1]; 32 µM (≈ 11.6 µg/mL) in [2]; 62.5 µM (≈ 22.6 µg/mL) in assay [3]; 62.5 µM (≈ 22.6 µg/mL) in [4]; 16 µM (≈ 5.79 µg/mL) in assay [5]; 32 µM (≈ 11.6 µg/mL) in [6]. Moreover, the MIC in assay [7] was found to be 62.5 µM (≈ 22.6 µg/mL); in assay [8], 62.5 µM (≈ 22.6 µg/mL); in assay [9], 32 µM (≈ 11.6 µg/mL); in assay [10] it was 32 µM (≈ 11.6 µg/mL). Further, the inhibition in assay [11] came to 8%. Moreover, the pIC50 in assay [12] was 5.23. Moreover, the “Selectivity Index” value in assay [13] came to 0.18.
